Measurements taken from PMC6025808 (Journal of fluorescence, 2017).
Positions count from the first letter of the chain named. Where two headings read alike, the source gives them in different places.

Tests used:
GK-W257 (W99R/W167F) = target: T1, GK-W257 (W99R/W167F) (Homo sapiens, UniProt P35557, W167F/W99R); assay: Change of tryptophan fluorescence yield of GK-W257 on adding glucose or glycerol; type: binding; conditions: GK-W257, 95% glycerol/buffer (v/v)
T1 sequence (P35557 1-465 W99R/W167F): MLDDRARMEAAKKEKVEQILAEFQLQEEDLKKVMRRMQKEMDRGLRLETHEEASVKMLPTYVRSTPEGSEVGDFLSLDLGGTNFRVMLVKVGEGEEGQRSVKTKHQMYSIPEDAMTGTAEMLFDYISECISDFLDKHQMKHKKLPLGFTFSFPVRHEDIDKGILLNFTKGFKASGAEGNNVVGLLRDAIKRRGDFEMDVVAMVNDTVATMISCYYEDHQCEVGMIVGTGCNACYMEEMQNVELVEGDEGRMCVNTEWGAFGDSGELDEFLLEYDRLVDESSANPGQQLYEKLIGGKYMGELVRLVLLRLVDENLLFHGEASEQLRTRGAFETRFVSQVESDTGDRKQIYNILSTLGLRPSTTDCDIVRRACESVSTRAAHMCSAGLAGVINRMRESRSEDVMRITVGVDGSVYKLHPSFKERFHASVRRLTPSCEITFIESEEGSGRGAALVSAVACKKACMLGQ
In short: (§1)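 Recombinant human β-cell glucokinase single-Trp variant, made as a GST fusion in E. coli, cleaved with factor Xa, and repurified. Buffer was 20 mM K phosphate, 50 mM KCl, 1 mM EDTA, 1 mM DTT, pH 7.2, with or without 100 mM D-glucose or 95% glycerol (v/v). Excitation 295 nm, emission 300–500 nm, 20 °C. Quantum yield was measured against NATA (φ 0.14) in water at A < 0.05, with refractive-index correction. The ratio is with/without additive.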

GK-W99 (W167F/W257F) = target: T2, GK-W99 (W167F/W257F) (Homo sapiens, UniProt P35557, W167F/W257F); assay: Change of tryptophan fluorescence yield of GK-W99 on adding glucose or glycerol; type: binding; conditions: GK-W99, 95% glycerol/buffer (v/v)
T2 sequence (P35557 1-465 W167F/W257F): T1 sequence (P35557 1-465 W99R/W167F) with R99W, W257F
In short: as §1

[1] = target: T3, GK-W65 (W99R/W167F/W257F/T65W) (Homo sapiens, UniProt P35557, T65W/W167F/W257F/W99R); assay: Change of tryptophan fluorescence yield of GK-W65 on adding glucose or glycerol; type: binding; conditions: GK-W65, 95% glycerol/buffer (v/v)
T3 sequence (P35557 1-465 T65W/W99R/W167F/W257F): T1 sequence (P35557 1-465 W99R/W167F) with T65W, W257F
In short: as §1

GK-W167 (W99R/W257F) = target: T4, GK-W167 (W99R/W257F) (Homo sapiens, UniProt P35557, W257F/W99R); assay: Change of tryptophan fluorescence yield of GK-W167 on adding glucose or glycerol; type: binding
T4 sequence (P35557 1-465 W99R/W257F): T1 sequence (P35557 1-465 W99R/W167F) with F167W, W257F
In short: as §1

GK-WT = assay: Change of tryptophan fluorescence yield of GK-WT on adding glucose or glycerol; type: binding, human
[2] = target: T5, GK-WT (recombinant wild type human β-cell glucokinase) (Homo sapiens, UniProt P35557); assay: D-glucose binding to GK-WT by tryptophan fluorescence titration
T5 sequence (P35557 1-465): T1 sequence (P35557 1-465 W99R/W167F) with R99W, F167W
In short: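 Recombinant human wild-type β-cell glucokinase was titrated with D-glucose in K-phosphate buffer, pH 7.2, with or without cosolvent, and read by Trp fluorescence at 20 °C (excitation 295 nm, emission 300–500 nm). Fluorescence was fitted to F = F0 + (Fsat − F0)[glucose]/([glucose] + Kd) to give Kd and F/F0, the intensity at glucose saturation over the intensity without glucose.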

Structure (SMILES) | (Φf)/Φ0 observed, fluorescence quantum yield with/without (times) (GK-W257 (W99R/W167F)) | (Φf)/Φ0 observed, fluorescence quantum yield with/without (times) (GK-W99 (W167F/W257F)) | (Φf)/Φ0 observed, fluorescence quantum yield with/without (times) (GK-W99 (W167F/W257F); listed as Glycerol) | (Φf)/Φ0 observed, fluorescence quantum yield with/without (times) [1] | (Φf)/Φ0 observed, fluorescence quantum yield with/without (times) (GK-W167 (W99R/W257F); GK-W167, 95% glycerol/buffer (v/v)) | (Φf)/Φ0 observed, fluorescence quantum yield with/without (times) (GK-WT; 95% glycerol/buffer (v/v)) | (Φf)/Φ0 observed, fluorescence quantum yield with/without (times) (GK-W167 (W99R/W257F); GK-W167, 100 mM D-glucose in buffer, listed as Glucose) | (Φf)/Φ0 observed, fluorescence quantum yield with/without (times) (GK-W167 (W99R/W257F); GK-W167, 100 mM D-glucose in buffer, listed as glucose) | F/F0 upon D-glucose binding ([2]; 1 M sucrose) | F/F0 upon D-glucose binding ([2]; 1 M trehalose) | F/F0 upon D-glucose binding ([2]; 2 M L-glucose) | F/F0 upon D-glucose binding ([2]; 20% glycerol) | Kd ([2]; D-glucose binding KD, 1 M sucrose) [µM] | Kd ([2]; D-glucose binding KD, 1 M trehalose) [µM] | Kd ([2]; D-glucose binding KD, 2 M L-glucose) [µM] | Kd ([2]; read-out: D-glucose binding KD, PO4 buffer pH 7.2, 20 °C) [µM] | (Φf)/Φ0 observed, fluorescence quantum yield with/without (times) (GK-WT; 100 mM D-glucose in buffer, listed as Glucose) | (Φf)/Φ0 observed, fluorescence quantum yield with/without (times) (GK-WT; 100 mM D-glucose in buffer, listed as glucose)
OCC(O)CO [glycerol] | 1.3 | over 4.6 | 4.6 | 1.1 | ~2.3 | 2.6 |  |  |  |  |  |  |  |  |  |  |  | 
OC[C@H]1OC(O)[C@H](O)[C@@H](O)[C@@H]1O (stereo partly drawn) [D-glucose] |  |  |  |  |  |  | 1.8 | about 1.8 | 1.74 | 1.71 | 1.63 | 1.74 | 3570 | 1750 | 1120 | 7390 | 2.0 | ~2
